The sample as a whole holds a higher share of hits than the screen did.
IDH1 R132H inh: IDH1 R132H (human) inhibition. O75874. IDH1 R132H reductase, diaphorase/resazurin fluorescence, 60 min. inhibition, % at 10 µM. 70,000 compounds, 0.18% hits; in the data active = inhibition above about 34%; inconclusive = no clear call, values can overlap the other calls; inactive = below about 11%;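 also: 0% = DMSO and 100% = no enzyme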
Target sequence (O75874 whole entry R132H): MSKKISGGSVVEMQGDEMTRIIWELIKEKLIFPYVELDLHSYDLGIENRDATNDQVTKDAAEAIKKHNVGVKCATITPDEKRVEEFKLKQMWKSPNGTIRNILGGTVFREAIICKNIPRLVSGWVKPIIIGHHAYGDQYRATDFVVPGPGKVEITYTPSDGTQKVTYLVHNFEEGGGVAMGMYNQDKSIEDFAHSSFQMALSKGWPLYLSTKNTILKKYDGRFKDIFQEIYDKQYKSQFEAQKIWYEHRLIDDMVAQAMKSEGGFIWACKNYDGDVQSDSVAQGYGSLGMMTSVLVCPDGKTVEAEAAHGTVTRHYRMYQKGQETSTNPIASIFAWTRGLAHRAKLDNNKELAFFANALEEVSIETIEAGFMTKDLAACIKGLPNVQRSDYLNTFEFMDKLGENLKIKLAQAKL
T cruzi growth-1: blocks T. cruzi growth in NIH3T3 culture | inhibition, % at 8.34 µM | 77,000 compounds, 5.9% hits | T. cruzi beta-gal in NIH3T3, GalScreen luminescence, 90 h | AID 624255;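 active = mean inhibition above about 93%, with at least 55% of replicates each passing it, limit read from the data, passing the limit was not always enough; inconclusive = only one of those two conditions holds; inactive = neither condition holds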
GASC1 inh: inhibitors of human demethylase GASC-1 KDM4C; 96,000 compounds, 0.15% hits; Q9H3R0; inhibition, % at 12.5 µM; GST-KDM4C 2-372, H3K9me3 peptide, LANCE TR-FRET;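 active = mean replicate inhibition above about 25%, with at least 55% of replicates also reaching it, limit read from the data, passing the limit was not always enough; inconclusive = only one of those two conditions met; inactive = neither condition met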
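System – N-terminal GST-fused human GASC-1 (KDM4C) fragment, residues 2-372 · Input – enzyme final amount 10 nM · Technique – LANCE TR-FRET, Eu antibody, ULight-streptavidin, EDTA, ex 340 nm, em 618/671 nm · Medium – HEPES buffer, pH 7.5, plus ascorbate · Incubation – enzyme reaction 30 min, then detection 60 min, both room temperature · Reagent – H3K9me3 peptide with Fe(II)/2OG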
T cruzi growth-2: inhibitors of T. cruzi proliferation; inhibition, % at 8.35 µM; AID 651739; T. cruzi beta-gal in NIH3T3, GalScreen luminescence, 90 h; 5,600 compounds, 72% hits; shares compounds with T cruzi growth-1;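 active = mean replicate inhibition above about 95% and at least 55% of replicates individually reaching it, limit read from the data; inconclusive = only one of the two criteria is met; inactive = neither criterion is met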
T cruzi growth-3: inhibitors of T. cruzi proliferation; shares compounds with T cruzi growth-1; T. cruzi beta-gal in NIH3T3, GalScreen luminescence, 90 h; inhibition, % at 2.09 µM; 5,600 compounds, 21% hits;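 active = mean inhibition above about 95%, with at least 55% of replicates also reaching it, limit read from the data; inconclusive = meets just one of the two conditions; inactive = meets neither condition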;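 also: plate controls were neutral control median for no effect and positive control median for full effect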
NIH3T3 tox: cytotoxicity in mouse NIH/3T3 fibroblasts | cytotoxicity (signal decrease), % at 8.35 µM | 5,600 compounds, 14% hits | NIH/3T3 viability, CellTiter-Glo ATP luminescence, 90 h | AID 651742 | shares compounds with T cruzi growth-1;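 active = mean signal decrease across replicates above about 35% based on untreated-well scatter, with enough replicates individually passing, limit read from the data; inconclusive = no rule stated though some were filed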;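 also: 0% = median of neutral control wells and 100% = median of positive control wells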
3T3 cytotox 2: cytotoxicity in mouse NIH/3T3 fibroblasts; AID 651744; 5,600 compounds, 56% hits; inhibition, % at 24.9 µM; shares compounds with T cruzi growth-1; NIH/3T3 viability, CellTiter-Glo ATP luminescence, 90 h;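 active = mean loss of cell viability signal at or above a set limit, and enough replicates individually reaching it; inconclusive = meets only the mean limit or only the replicate share; inactive = meets neither condition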;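 also: 0% = median of neutral control wells and 100% = median of positive control wells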
Starred values were filed as active, the others as inactive; ? = inconclusive; / = not tested or not shown.

SMILES	IDH1 R132H inh	T cruzi growth-1	GASC1 inh	T cruzi growth-2	T cruzi growth-3	NIH3T3 tox	3T3 cytotox 2
Cc1noc(C)c1S(=O)(=O)N(C)C[C@H]1OCCCC[C@@H](C)Oc2ccc(NC(=O)Nc3ccc4c(c3)OCO4)cc2C(=O)N([C@@H](C)CO)C[C@H]1C	2	108*	-1	105*	25	28	21
CC(C)CC#Cc1ccc2c(c1)O[C@H](CN(C)C(=O)c1cccc(F)c1)[C@H](C)CN([C@H](C)CO)S2(=O)=O	-4	126*	0	104*	108*	29	104*
C[C@@H]1CCCCO[C@@H](CN(C)CC2CCCCC2)[C@@H](C)CN([C@@H](C)CO)C(=O)c2cc(NC(=O)Nc3ccc(C(F)(F)F)cc3)ccc2O1	/	99*	/	?	112*	122*	103*
C[C@@H]1CN([C@H](C)CO)S(=O)(=O)c2ccc(C#Cc3ccccc3F)cc2O[C@@H]1CN(C)C(=O)Cc1ccccc1	0	121*	/	97*	99*	27	102*
COc1ccc(S(=O)(=O)N(C)C[C@H]2Oc3cc(C4=CCCC4)ccc3S(=O)(=O)N([C@H](C)CO)C[C@@H]2C)cc1	-2	51	2	/	/	/	/
COc1cccc(C(=O)Nc2ccc3c(c2)OC[C@@H](C)N(CCc2ccccc2)C[C@H](C)[C@@H](OC)CN(C)C3=O)c1	-1	110*	-3	110*	56	-19	-5
C[C@H](CO)N1C[C@H](C)[C@H](CN(C)Cc2ccc3c(c2)OCO3)Oc2ncc(/C=C/c3ccccc3)cc2C1=O	1	111*	-1	98*	64	28	103*
NC(=O)C1(N2CCCCC2)CCN(CC(=O)Nc2ccc(Cl)cc2)CC1	1	/	/	/	/	/	/
O=C(Cn1cc(C(=O)c2cccs2)c2ccccc21)Nc1ccccc1	1	/	/	/	/	/	/
C[C@@H]1CN([C@@H](C)CO)S(=O)(=O)c2ccc(C#C[C@@H](C)O)cc2O[C@H]1CN(C)Cc1ccc(-c2ccccc2)cc1	/	74	1	/	/	/	/
C[C@@H]1CCCCO[C@@H](CN(C)Cc2ccc(Cl)c(Cl)c2)[C@@H](C)CN([C@@H](C)CO)C(=O)c2cc(NC(=O)Nc3ccccc3)ccc2O1	/	73	0	/	/	/	/
Cc1cccc(S(=O)(=O)N2CCCCN3[C@H](CO)[C@@H](c4ccc(C#CC5CC5)cc4)[C@H]3C2)c1	/	94	-1	/	/	/	/
CCn1c(SCC(=O)Nc2ccc(C)cc2)nnc1-c1ccc(N)cc1	0	/	/	/	/	/	/
O=C(COc1ccc(S(=O)(=O)N2CCCC2)cc1Cl)Nc1ccccc1	0	/	/	/	/	/	/
Cc1ccccc1NC(=O)CSc1nc2cc3ccccc3cc2[nH]1	0	/	/	/	/	/	/
CN(C)c1ccc(/C=N/NC(=O)CCCCC(=O)NO)cc1	0	/	/	/	/	/	/
COc1ccc(-n2c(SCC(=O)Nc3cccc(C)c3C)nnc2-c2ccccc2)cc1	0	/	/	/	/	/	/
CC(C)C#Cc1ccc2c(c1)O[C@H](CN(C)C(=O)C1CCCCC1)[C@@H](C)CN([C@H](C)CO)S2(=O)=O	/	68	-3	/	/	/	/
CN(C)C(=O)c1cccc(-c2ccc3c(c2)[C@@H]2[C@@H](CCN2C(=O)C2CC2)[C@H](CO)N3)c1	/	68	1	/	/	/	/
CCC(=O)c1cn(CC(=O)Nc2cccc(C(F)(F)F)c2)c2ccccc12	0	/	/	/	/	/	/
CCc1c(O)nc(SC(C)C(=O)Nc2ccc(Cl)cc2)[nH]c1=O (configuration not stated)	0	/	/	/	/	/	/
CCCC#Cc1cnc2c(c1)C(=O)N([C@H](C)CO)C[C@@H](C)[C@@H](CN(C)C(=O)Cc1ccncc1)O2	1	-23	-1	/	/	/	/
CC(C)CC#Cc1ccc2c(c1)O[C@@H](CN(C)C(=O)Nc1ccccc1)[C@@H](C)CN([C@H](C)CO)S2(=O)=O	0	129*	-3	102*	72	24	95*
O=C(O)c1ccc2c(c1)C1C3CCC(C3)C1C(c1ccccc1)N2 (configuration not stated)	4	/	/	/	/	/	/
N#C[C@@H]1[C@H](c2ccc(C3=CCCC3)cc2)[C@H](CO)N1S(=O)(=O)c1cccc(F)c1	/	37	4	/	/	/	/
SMILES	IDH1 R132H inh	T cruzi growth-1	GASC1 inh	T cruzi growth-2	T cruzi growth-3	NIH3T3 tox	3T3 cytotox 2
C[C@@H](O)C#Cc1ccc([C@H]2[C@@H](CO)N3CCCCN(C(=O)c4ccncc4)C[C@H]23)cc1	/	16	1	/	/	/	/
O=C1O[C@@H](c2ccccc2)[C@@H](c2ccccc2)N2[C@@H](c3ccc(O)cc3)[C@]3(C(=O)Nc4ccccc43)[C@@H](C(=O)N3CCN(c4ncccn4)CC3)[C@H]12	0	/	/	/	/	/	/
C[C@H](CO)N1C[C@H](C)[C@@H](CN(C)C(=O)Cc2ccccc2)Oc2cc(C#Cc3ccccc3F)ccc2S1(=O)=O	0	124*	-4	85	92	-1	1
Cc1nnc(SCC(=O)NCC2CCCO2)s1 (configuration not stated)	0	/	/	/	/	/	/
C[C@H](CO)N1C[C@H](C)[C@@H](CN(C)Cc2ccc(C(F)(F)F)cc2)Oc2c(NC(=O)c3ccc(-c4nccs4)cc3)cccc2C1=O	3	96	-1	/	/	/	/
O=C(C[C@@H]1C[C@@H]2c3cc(NC(=O)c4ccc5c(c4)OCO5)ccc3O[C@@H]2[C@H](CO)O1)NCc1ccc(Cl)cc1	0	9	-1	/	/	/	/
O=C(CCCCCCC(=O)Nc1ccccc1O)N/N=C/c1ccc([N+](=O)[O-])c(O)c1	0	/	/	/	/	/	/
COc1ccc(S(=O)(=O)N(C)C[C@@H]2Oc3cc(-c4cccc(F)c4)ccc3S(=O)(=O)N([C@H](C)CO)C[C@H]2C)cc1	0	/	1	/	/	/	/
Cc1ccc(N(C(C)C(=O)Nc2ccc(C(F)(F)F)cc2)S(C)(=O)=O)cc1 (configuration not stated)	1	/	/	/	/	/	/
COc1ccc(C#Cc2ccc([C@@H]3[C@@H](CO)N4CCCCN(Cc5ccncc5)C[C@H]34)cc2)cc1	/	?	2	100*	?	89*	105*
